# Results: paper PMC12166256 (Clinical Pharmacology and Therapeutics, 2025)
# Assay: MAD study: safety and tolerability
# Type: in vivo, human
# Summary of the method: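 Healthy males aged 18–55 with BMI 18–30 kg/m² were followed through dosing and a 6–8-day follow-up. Checks: physical examination, clinical laboratory tests, vital signs and 12-lead ECG, with adverse events coded in MedDRA. Events of special interest: ALT ≥2×ULN, QTcF ≥500 ms, Grade ≥2 photosensitivity, symptomatic overdose. Treatment-emergent events were summarised descriptively by organ class, preferred term and dose level for all exposed participants.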
structure (smiles),measurement,setting,value
CN1C(=O)c2cccc(OC(F)F)c2[C@H]2C[C@@H]1c1nc3ccc(-c4cnc(C5(N)CCC5)nc4)cc3n12 [Balinatunfib],"Alanine aminotransferase increased TEAE, events","MAD 200 mg BID, N = 8",0
same,"Alanine aminotransferase increased TEAE, participants","MAD 200 mg BID, N = 8",0 n (%)
same,"Any event TEAE, events","MAD 200 mg BID, N = 8",7
same,"Any event TEAE, participants","MAD 200 mg BID, N = 8",4 (50.0) n (%)
same,"Constipation TEAE, events","MAD 200 mg BID, N = 8",0
same,"Constipation TEAE, participants","MAD 200 mg BID, N = 8",0 n (%)
same,"Diarrhea TEAE, events","MAD 200 mg BID, N = 8",1
same,"Diarrhea TEAE, participants","MAD 200 mg BID, N = 8",1 (12.5) n (%)
same,"Dry skin TEAE, events","MAD 200 mg BID, N = 8",2
same,"Dry skin TEAE, participants","MAD 200 mg BID, N = 8",2 (25.0) n (%)
same,"Dysgeusia TEAE, events","MAD 200 mg BID, N = 8",1
same,"Dysgeusia TEAE, participants","MAD 200 mg BID, N = 8",1 (12.5) n (%)
same,"Gastrointestinal disorders TEAE, events","MAD 200 mg BID, N = 8",1
same,"Gastrointestinal disorders TEAE, participants","MAD 200 mg BID, N = 8",1 (12.5) n (%)
same,"General disorders and administration site conditions TEAE, events","MAD 200 mg BID, N = 8",1
same,"General disorders and administration site conditions TEAE, participants","MAD 200 mg BID, N = 8",1 (12.5) n (%)
same,"Headache TEAE, events","MAD 200 mg BID, N = 8",0
same,"Headache TEAE, participants","MAD 200 mg BID, N = 8",0 n (%)
same,"Injury, poisoning, and procedural complications TEAE, events","MAD 200 mg BID, N = 8",0
same,"Injury, poisoning, and procedural complications TEAE, participants","MAD 200 mg BID, N = 8",0 n (%)
same,"Investigations TEAE, events","MAD 200 mg BID, N = 8",0
same,"Investigations TEAE, participants","MAD 200 mg BID, N = 8",0 n (%)
same,"Medical device site reaction TEAE, events","MAD 200 mg BID, N = 8",1
same,"Medical device site reaction TEAE, participants","MAD 200 mg BID, N = 8",1 (12.5) n (%)
same,"Musculoskeletal and connective tissue disorders TEAE, events","MAD 200 mg BID, N = 8",0
same,"Musculoskeletal and connective tissue disorders TEAE, participants","MAD 200 mg BID, N = 8",0 n (%)
same,"Nasal dryness TEAE, events","MAD 200 mg BID, N = 8",2
same,"Nasal dryness TEAE, participants","MAD 200 mg BID, N = 8",2 (25.0) n (%)
same,"Neck pain TEAE, events","MAD 200 mg BID, N = 8",0
same,"Neck pain TEAE, participants","MAD 200 mg BID, N = 8",0 n (%)
same,"Nervous system disorders TEAE, events","MAD 200 mg BID, N = 8",1
same,"Nervous system disorders TEAE, participants","MAD 200 mg BID, N = 8",1 (12.5) n (%)
same,"Oropharyngeal pain TEAE, events","MAD 200 mg BID, N = 8",0
same,"Oropharyngeal pain TEAE, participants","MAD 200 mg BID, N = 8",0 n (%)
same,"Reproductive system and breast disorders TEAE, events","MAD 200 mg BID, N = 8",0
same,"Reproductive system and breast disorders TEAE, participants","MAD 200 mg BID, N = 8",0 n (%)
same,"Respiratory, thoracic, and mediastinal disorders TEAE, events","MAD 200 mg BID, N = 8",2
same,"Respiratory, thoracic, and mediastinal disorders TEAE, participants","MAD 200 mg BID, N = 8",2 (25.0) n (%)
same,"Skin and subcutaneous tissue disorders TEAE, events","MAD 200 mg BID, N = 8",2
same,"Skin and subcutaneous tissue disorders TEAE, participants","MAD 200 mg BID, N = 8",2 (25.0) n (%)
same,"Sneezing TEAE, events","MAD 200 mg BID, N = 8",0
same,"Sneezing TEAE, participants","MAD 200 mg BID, N = 8",0 n (%)
same,"Testicular mass TEAE, events","MAD 200 mg BID, N = 8",0
same,"Testicular mass TEAE, participants","MAD 200 mg BID, N = 8",0 n (%)
same,"Wound TEAE, events","MAD 200 mg BID, N = 8",0
same,"Wound TEAE, participants","MAD 200 mg BID, N = 8",0 n (%)
same,"PCSA QTcF increase from baseline ]30-60] msec, participants n/N1",MAD 300 mg BID,four
same,ALT in the participant with ALT > 3 ULN,"MAD 300 mg BID, Day 18, 4 days after the last dose",181 IU/L
same,"Abdominal pain TEAE, events","MAD 300 mg BID, N = 8",1
same,"Abdominal pain TEAE, participants","MAD 300 mg BID, N = 8",1 (12.5) n (%)
same,"Alanine aminotransferase increased TEAE, events","MAD 300 mg BID, N = 8",1
same,"Alanine aminotransferase increased TEAE, participants","MAD 300 mg BID, N = 8",1 (12.5) n (%)
same,"Any event TEAE, events","MAD 300 mg BID, N = 8",3
same,"Any event TEAE, participants","MAD 300 mg BID, N = 8",2 (25.0) n (%)
same,"Constipation TEAE, events","MAD 300 mg BID, N = 8",1
same,"Constipation TEAE, participants","MAD 300 mg BID, N = 8",1 (12.5) n (%)
same,"Diarrhea TEAE, events","MAD 300 mg BID, N = 8",0
same,"Diarrhea TEAE, participants","MAD 300 mg BID, N = 8",0 n (%)
same,"Dry skin TEAE, events","MAD 300 mg BID, N = 8",0
same,"Dry skin TEAE, participants","MAD 300 mg BID, N = 8",0 n (%)
same,"Dysgeusia TEAE, events","MAD 300 mg BID, N = 8",0
same,"Dysgeusia TEAE, participants","MAD 300 mg BID, N = 8",0 n (%)
same,"Gastrointestinal disorders TEAE, events","MAD 300 mg BID, N = 8",2
same,"Gastrointestinal disorders TEAE, participants","MAD 300 mg BID, N = 8",1 (12.5) n (%)
same,"General disorders and administration site conditions TEAE, events","MAD 300 mg BID, N = 8",0
same,"General disorders and administration site conditions TEAE, participants","MAD 300 mg BID, N = 8",0 n (%)
same,"Headache TEAE, events","MAD 300 mg BID, N = 8",0
same,"Headache TEAE, participants","MAD 300 mg BID, N = 8",0 n (%)
same,"Injury, poisoning, and procedural complications TEAE, events","MAD 300 mg BID, N = 8",0
same,"Injury, poisoning, and procedural complications TEAE, participants","MAD 300 mg BID, N = 8",0 n (%)
same,"Investigations TEAE, events","MAD 300 mg BID, N = 8",1
same,"Investigations TEAE, participants","MAD 300 mg BID, N = 8",1 (12.5) n (%)
same,"Medical device site reaction TEAE, events","MAD 300 mg BID, N = 8",0
same,"Medical device site reaction TEAE, participants","MAD 300 mg BID, N = 8",0 n (%)
same,"Musculoskeletal and connective tissue disorders TEAE, events","MAD 300 mg BID, N = 8",0
same,"Musculoskeletal and connective tissue disorders TEAE, participants","MAD 300 mg BID, N = 8",0 n (%)
same,"Nasal dryness TEAE, events","MAD 300 mg BID, N = 8",0
same,"Nasal dryness TEAE, participants","MAD 300 mg BID, N = 8",0 n (%)
same,"Neck pain TEAE, events","MAD 300 mg BID, N = 8",0
same,"Neck pain TEAE, participants","MAD 300 mg BID, N = 8",0 n (%)
same,"Nervous system disorders TEAE, events","MAD 300 mg BID, N = 8",0
same,"Nervous system disorders TEAE, participants","MAD 300 mg BID, N = 8",0 n (%)
same,"Oropharyngeal pain TEAE, events","MAD 300 mg BID, N = 8",0
same,"Oropharyngeal pain TEAE, participants","MAD 300 mg BID, N = 8",0 n (%)
same,"Reproductive system and breast disorders TEAE, events","MAD 300 mg BID, N = 8",0
same,"Reproductive system and breast disorders TEAE, participants","MAD 300 mg BID, N = 8",0 n (%)
same,"Respiratory, thoracic, and mediastinal disorders TEAE, events","MAD 300 mg BID, N = 8",0
same,"Respiratory, thoracic, and mediastinal disorders TEAE, participants","MAD 300 mg BID, N = 8",0 n (%)
same,"Skin and subcutaneous tissue disorders TEAE, events","MAD 300 mg BID, N = 8",0
same,"Skin and subcutaneous tissue disorders TEAE, participants","MAD 300 mg BID, N = 8",0 n (%)
same,"Sneezing TEAE, events","MAD 300 mg BID, N = 8",0
same,"Sneezing TEAE, participants","MAD 300 mg BID, N = 8",0 n (%)
same,"Testicular mass TEAE, events","MAD 300 mg BID, N = 8",0
same,"Testicular mass TEAE, participants","MAD 300 mg BID, N = 8",0 n (%)
same,"Wound TEAE, events","MAD 300 mg BID, N = 8",0
same,"Wound TEAE, participants","MAD 300 mg BID, N = 8",0 n (%)
same,participants with AESIs (ALT increase),"MAD, all balinatunfib groups",four
same,participants with at least one TEAE,"MAD, all balinatunfib groups (12/32)",37.5%
same,tolerability,"all repeated oral doses (100–600 mg total daily dose, 14 days)",well tolerated
